Reference: ChEMBL document CHEMBL1135825, “Antitumor AHMA linked to DNA minor groove binding agents: synthesis and biological evaluation” (J Med Chem, 2002)

Legend:
[1] = test system: TSGH; assay: In vitro cytotoxicity against human TSGH; format: functional, cell-based
How it was run: (§1)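 XTT-tetrazolium growth assay, cells exposed 72 h to six to seven concentrations per compound. Phenazine methosulfate-XTT added for 6 h at 37 °C, then absorbance read at 450 and 630 nm. IC50 derived from median-effect plot of dose-effect data.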

[2] = Cytotoxicity against human nasopharyngeal carcinoma BM-1; format: functional; how it was run: as §1
[3] = test system: HONE1 cell line; assay: Cytotoxicity against human nasopharyngeal carcinoma HONE-1; format: functional, cell-based; how it was run: as §1
[4] = test system: HT-29; assay: Cytotoxicity against human colon HT-29 cell line; format: functional, cell-based; how it was run: as §1
[5] = test system: HepG2; assay: Cytotoxicity against human hepatoma Hepa-G2; format: functional, cell-based; how it was run: as §1
[6] = Cytotoxicity against human Glioblastoma multiformi DBTRG; format: functional; how it was run: as §1
[7] = test system: Nucleic Acid; assay: Percentage of protein-linked DNA breaks.; format: functional; set-up: concentration or dose not given beside the values
How it was run: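 Log-phase cells labeled 24 h with [14C]-thymidine, trypsinized, resuspended at 5 × 10⁵ cells/mL and shaken 1 h at 37 °C in suspension. Drug at 10 μM added for 0.5 h. Protein-linked DNA breaks quantified by potassium-SDS coprecipitation and reported as percentage.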

[8] = test system: MX1; assay: Cytotoxicity against human Breast carcinoma MX-1; format: functional, cell-based; how it was run: as §1
[9] = test system: CCRF-CEM; assay: (§2) Cytotoxicity against human T-cell acute lymphocytic leukemia CCRF-CEM; format: functional, cell-based; how it was run: as §1
[10] = test system: CCRF-CEM; assay: as §2; format: cell-based; how it was run: as §1
[11] = test system: Nucleic Acid; assay: Percentage of protein-linked DNA breaks; Not determined; format: functional

| SMILES | IC50 [1] | IC50 [2] | IC50 [3] | IC50 [4] | IC50 [5] | IC50 [6] | Activity [7] | IC50 [8] | IC50 [9] | IC50 [10] | Activity [11] |
| --- | --- | --- | --- | --- | --- | --- | --- | --- | --- | --- | --- |
| CN(C)CCNC(=O)c1cc(NC(=O)c2cc(NC(=O)CCC(=O)Nc3cc(CO)cc(Nc4c5ccccc5nc5ccccc45)c3)cn2C)cn1C | 4800 nM | 8600 nM | 2400 nM | 4400 nM | 7000 nM | 20000 nM | 3.3% |  |  |  |  |
| CCOC(=O)Nc1cc(COC(=O)CCCC(=O)Nc2cc(C(=O)Nc3cc(C(=O)NCCN(C)C)n(C)c3)n(C)c2)cc(Nc2c3ccccc3nc3ccccc23)c1 | 1200 nM | 490 nM | 130 nM | 640 nM | 630 nM | 7500 nM | 4.2% | 156 nM | 2040 nM |  |  |
| CN1CCN(c2ccc3nc(-c4ccc5nc(-c6ccc(OCCCC(=O)Nc7cc(CO)cc(Nc8c9ccccc9nc9ccccc89)c7)cc6)[nH]c5c4)[nH]c3c2)CC1 | > 100000 nM | > 100000 nM | > 100000 nM | > 100000 nM | > 100000 nM | > 100000 nM |  | > 100000 nM |  | > 100000 nM |  |
| CN(C)CCNC(=O)c1cc(NC(=O)CCC(=O)Nc2cc(CO)cc(Nc3c4ccccc4nc4ccccc34)c2)cn1C | 4600 nM | 7000 nM | 850 nM | 1700 nM | 4200 nM | 8100 nM | 3.3% |  |  |  |  |
| CN(C)CCNC(=O)c1cc(NC(=O)CCCC(=O)Nc2cc(CO)cc(Nc3c4ccccc4nc4ccccc34)c2)cn1C | 46800 nM | 73300 nM | 39000 nM | > 100000 nM | 100000 nM | 73600 nM | 0% |  |  |  |  |
| CCOC(=O)Nc1cc(CO)cc(Nc2c3ccccc3nc3ccccc23)c1 | 340 nM | 380 nM | 70 nM | 480 nM | 460 nM | 5000 nM | 15% |  | 57 nM |  |  |
| CCOC(=O)Nc1cc(COC(=O)CCC(=O)Nc2cc(C(=O)NCCN(C)C)n(C)c2)cc(Nc2c3ccccc3nc3ccccc23)c1 | 80 nM | 80 nM | 60 nM | 230 nM | 90 nM | 800 nM | 16.5% | 39 nM | 6850 nM |  |  |
| CN(C)CCNC(=O)c1cc(NC(=O)c2cc(NC(=O)CCCC(=O)Nc3cc(CO)cc(Nc4c5ccccc5nc5ccccc45)c3)cn2C)cn1C | 36400 nM | 77800 nM | 63900 nM | > 100000 nM | 68000 nM | > 100000 nM | 0% |  |  |  |  |
| Nc1cc(CO)cc(Nc2c3ccccc3nc3ccccc23)c1 | 450 nM | 860 nM | 310 nM | 880 nM | 1400 nM | 3500 nM |  |  | 360 nM |  | 10.5% |
| CCOC(=O)Nc1cc(COC(=O)CCCC(=O)Nc2cc(C(=O)NCCN(C)C)n(C)c2)cc(Nc2c3ccccc3nc3ccccc23)c1 | 1200 nM | 80 nM | 800 nM | 750 nM | 80 nM | 400 nM | 4.6% | 85 nM | 17600 nM |  |  |
